Data: ChEMBL document CHEMBL1150632, “Triterpenoids from Rubia yunnanensis” (2002)
The source made the active and inactive calls. The calls are words filed in the database; no cut-off is given here.

Tests used:
[1] = Antiplatelet aggregation activity against 0.1 U/mL thrombin-induced rabbit platelet assessed as platelet aggregation at 150 uM relative to control; type: functional, Oryctolagus cuniculus
Outline: (§1)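 Platelets were preincubated with test sample or vehicle (0.5% DMSO) at 37 °C for 1 min. Aggregation was then triggered with arachidonic acid (100 µM), collagen (10 µg/mL), thrombin (0.1 U/mL) or PAF (2 ng/mL). Results are given as percent aggregation, mean ± SD, with significance at p < 0.05 and p < 0.01.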

[2] = Antiplatelet aggregation activity against 10 ug/mL collagen-induced rabbit platelet assessed as platelet aggregation at 150 uM relative to control; type: functional, Oryctolagus cuniculus; outline: as §1
[3] = Antiplatelet aggregation activity against 2 ng/mL platelet activating factor-induced rabbit platelet assessed as platelet aggregation at 150 uM relative to control; type: functional, Oryctolagus cuniculus; outline: as §1
[4] = Antiplatelet aggregation activity against 100 uM arachidonic acid-induced rabbit platelet assessed as platelet aggregation at 150 uM relative to control; type: functional, Oryctolagus cuniculus; outline: as §1
[5] = Antiplatelet aggregation activity against 10 ug/mL collagen-induced rabbit platelet assessed as platelet aggregation at 100 uM relative to control; type: functional, Oryctolagus cuniculus; outline: as §1
[6] = Antiplatelet aggregation activity against 2 ng/mL platelet activating factor-induced rabbit platelet assessed as platelet aggregation at 100 uM relative to control; type: functional, Oryctolagus cuniculus; outline: as §1
[7] = Antiplatelet aggregation activity against 0.1 U/mL thrombin-induced rabbit platelet assessed as platelet aggregation at 100 uM relative to control; type: functional, Oryctolagus cuniculus; outline: as §1
[8] = tested on: Platelet; experiment: Stimulation of rabbit platelet aggregation at 30.9 +/- 6.0 ug/mL; type: functional, cell-based; conditions: Oryctolagus cuniculus
[9] = Antiplatelet aggregation activity against 100 uM arachidonic acid-induced rabbit platelet assessed as platelet aggregation at 100 uM relative to control; type: functional, Oryctolagus cuniculus; outline: as §1
[10] = tested on: Platelet; experiment: Stimulation of rabbit platelet aggregation at 28.4 +/- 4.8 ug/mL; type: functional, cell-based; conditions: Oryctolagus cuniculus

SMILES	Activity [1]	Activity [2]	Activity [3]	Activity [4]	Activity [5]	Activity [6]	Activity [7]	Activity [8]	Activity [9]	Activity [10]
CC(C)[C@@H]1C[C@@H](O)[C@H]2[C@@]1(C)CC[C@@]1(C)[C@H]3C(=CC[C@]21C)[C@@]1(C)CC[C@H](O)C(C)(C)[C@@H]1C[C@@H]3O [RUBIARBONOL B]	89.6%	79.8%	90.4%	80.4%	82.2%					
CC(C)[C@@H]1C[C@@H](O)[C@H]2[C@@]1(CO)CC[C@@]1(C)[C@H]3C(=CC[C@]21C)[C@@]1(C)CC[C@H](O)C(C)(C)[C@@H]1C[C@@H]3O [RUBIARBONOL A]					89.6%	91.3%	90.7%	Active	83.8%	
CC(=O)O[C@@H]1C[C@@H](C(C)C)[C@]2(CO)CC[C@@]3(C)[C@H]4C(=CC[C@]3(C)[C@@H]12)[C@@]1(C)CCC(=O)C(C)(C)[C@@H]1C[C@@H]4O [RUBIARBONONE A]					88.1%	90.3%	91.1%		85.4%	Active
